Assay outcomes as filed in PubChem BioAssay.
Only some compounds are listed: those with a hit (about 4.5% of all), similar ones and a draw of the others.
RGS4 inh = human RGS4 inhibition | hit rate 0.45% among 310,000 | AID 463165 | B-score at 10 µM | HEK293 M3R/RGS4 inducible, Fluo-4 calcium flux; active compounds read high; triggered by carbachol at its EC20 | P49798;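 active = B-score, a plate-corrected calcium signal, over three deviations above library mean, with baseline fluorescence within five deviations of library mean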;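 also: RGS4 expression induced by doxycycline in cells with stable M3 receptor; B-score is computed from the integrated fluorescence ratio over baseline after carbachol; higher B-score means a larger calcium signal and so more RGS4 inhibition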
Target sequence (P49798 whole entry, looked up): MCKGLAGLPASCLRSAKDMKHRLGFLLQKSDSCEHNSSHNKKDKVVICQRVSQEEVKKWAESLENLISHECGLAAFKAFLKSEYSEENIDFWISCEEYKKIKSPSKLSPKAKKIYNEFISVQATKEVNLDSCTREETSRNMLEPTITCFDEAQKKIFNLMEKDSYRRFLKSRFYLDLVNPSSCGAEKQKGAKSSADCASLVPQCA
PHOSPHO1 inh = blocks human PHOSPHO1 phosphatase activity; Q8TCT1; recombinant PHOSPHO1, absorbance phosphatase assay; inhibition, % at 13.3 µM; hit rate 1.1% among 290,000; AID 1565; in the data active = inhibition above about 60%
Target sequence (Q8TCT1 whole entry, looked up): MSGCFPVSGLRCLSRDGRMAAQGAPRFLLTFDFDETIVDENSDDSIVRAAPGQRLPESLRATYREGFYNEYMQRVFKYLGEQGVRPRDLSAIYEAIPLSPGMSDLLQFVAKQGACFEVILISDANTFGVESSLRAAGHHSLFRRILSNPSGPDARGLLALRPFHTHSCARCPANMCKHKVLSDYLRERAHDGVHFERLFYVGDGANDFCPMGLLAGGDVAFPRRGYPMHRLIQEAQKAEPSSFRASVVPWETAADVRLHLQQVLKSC
MrgX1 agonist = activates human MrgX1 receptor signaling; MrgX1-HEK293 cells, Fluo-4 calcium fluorescence, agonist mode; active compounds read high; B-score at 10 µM; hit rate 0.44% among 310,000; AID 588627;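 active = calcium response B-score plate-corrected fluorescence ratio at least 3 library SD, with starting fluorescence B-score inside 5 SD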
Target sequence (Q96LB2 whole entry, looked up): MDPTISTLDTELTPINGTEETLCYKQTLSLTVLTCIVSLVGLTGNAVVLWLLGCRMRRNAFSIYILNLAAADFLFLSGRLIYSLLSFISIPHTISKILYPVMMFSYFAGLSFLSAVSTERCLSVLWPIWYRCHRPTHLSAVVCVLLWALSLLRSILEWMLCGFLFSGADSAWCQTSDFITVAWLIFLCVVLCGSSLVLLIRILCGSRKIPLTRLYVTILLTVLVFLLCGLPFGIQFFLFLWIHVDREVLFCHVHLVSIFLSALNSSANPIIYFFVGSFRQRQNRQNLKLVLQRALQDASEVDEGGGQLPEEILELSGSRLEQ
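Test system: HEK293 cells stably expressing human MrgX1 receptor; amount: 15,000 cells per well; doses: compound delivered in addition one of three; times: overnight plating before 1 h dye loading; detection: Fluo-4 NW calcium-flux fluorescence, kinetic read; read-out basis: B-scored fluorescence response ratio; controls: positive and negative controls per plate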
MrgX1 PAM = human MrgX1 positive allosteric modulation, primary screen; Q96LB2; hit rate 0.63% among 310,000; MrgX1-HEK293, Fluo-4 calcium flux, FDSS; active compounds read high; B-score at 10 µM; AID 588675;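 active = plate-corrected calcium response at least 3 library SD above typical, normal starting fluorescence, not activating the receptor alone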;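 also: compound read alongside a low EC10 to EC30 dose of BAM8-22 agonist; peak minus trough fluorescence over baseline measured at the second addition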
MrgX1 antag = antagonists of human MrgX1 receptor | MRGX1-HEK293 calcium flux, Fluo-4, BAM8-22 antagonism; active compounds read low | B-score at 10 µM | hit rate 1.3% among 310,000 | AID 588676;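 active = calcium-response B-score plate-corrected more than 3 library SD below zero, starting fluorescence within 5 deviations, no agonist response on first addition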;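 also: peak minus trough fluorescence over baseline after final BAM8-22 challenge near maximal dose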
RGS4 act = RGS4 potentiation or activation; HEK293 M3R/inducible RGS4, carbachol calcium flux Fluo4; active compounds read low; B-score at 10 µM; hit rate 0.92% among 310,000; AID 463111;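 active = B-score of the integrated calcium signal more than 4 SD below the library mean, with starting fluorescence not abnormally high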;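 also: negative B-score means reduced calcium response which marks RGS4 activation or potentiation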
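System – HEK293 FlpIn-TREx cells, stable M3R, doxycycline-inducible RGS4 · Reagent – ECmax carbachol challenge · Times – compound preincubation 20 min at room temperature before agonist · Technique – Fluo4 fluorescence kinetic imaging of calcium · Measure – B score of integrated Fluo4 ratio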
MrgX1 antag conf = human MrgX1 receptor antagonism, re-confirmation screen. MrgX1-HEK293, BAM8-22 calcium flux, Fluo-4; active compounds read low. remaining BAM8-22 calcium response % of control (active compounds read low), % at 10 µM. AID 602420. shares compounds with MrgX1 antag. hit rate 19% among 2,300;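 active = remaining agonist calcium response no higher than 100% minus 3 SD of agonist-only control wells, with starting fluorescence near control levels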;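 also: agonist BAM8-22 given at a near maximal EC90 to ECmax level; peak minus minimum fluorescence divided by baseline after agonist addition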
HEK293 Ca flux = MrgX1 antagonist counter-screen hit in parental HEK293 cells | Fluo-4 calcium fluorescence, FDSS | fluorescence ratio F(max-min)/F0 at 10 µM | AID 624111 | hit rate 2% among 4,000 | shares compounds with MrgX1 antag;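 active = duplicate-averaged calcium fluorescence ratio at least three times the standard deviation of buffer wells, a nonspecific response in parental cells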
HEK293 Ca counter = MrgX1 allosteric activator counter-screen hit in parental HEK293 cells. parental HEK293 calcium flux, Fluo-4 fluorescence ratio; active compounds read high. shares compounds with MrgX1 antag. hit rate 0.4% among 4,000. fluorescence ratio F(max-min)/F0 at 10 µM. AID 624114;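 active = calcium fluorescence ratio, averaged over duplicates, at least 3 SD of the buffer-well ratio, meaning a nonspecific response in receptor-free cells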;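 also: untransfected parental HEK293 lacking MrgX1 used as counterscreen for MrgX1 allosteric activators; fluorescence change taken during the second addition on a kinetic imager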
HEK293 Ca cntr2 = counter-screen for MrgX1 activators: effect in parental HEK293 cells. shares compounds with MrgX1 antag. Fluo-4 calcium fluorescence (FDSS); active compounds read high. fluorescence ratio F(max-min)/F0 at 10 µM. hit rate 8.7% among 4,000. AID 624115;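 active = calcium fluorescence ratio at least three times the spread of buffer wells, meaning a non-specific response in parental cells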
Large screens that a line does not name were inactive (follow-up assays come after a bar, where shown).

O=C(CN1C(=O)NC2(CCCC2)C1=O)N1CCN(S(=O)(=O)c2cccc(C(F)(F)F)c2)CC1	none (no result: PHOSPHO1 inh)
C=CCOC(=O)C1=C(C)N(C)C(=O)NC1c1cc2c(cc1Br)OCO2 (stereo not drawn)	MrgX1 antag -4.65 | MrgX1 antag conf 85.4% | HEK293 Ca flux inactive | HEK293 Ca counter inactive | HEK293 Ca cntr2 inactive
CCn1c(C)cc(/C=C2/SC(=S)NC2=O)c1C	none
CCOC(=O)C(NC(=O)c1ccccc1)=C(C)C	MrgX1 antag -8.9 | MrgX1 antag conf inactive | HEK293 Ca flux inactive | HEK293 Ca counter inactive | HEK293 Ca cntr2 inactive
CCN1CCN(c2nc3c(c(=O)[nH]c(=O)n3C)n2CCSc2nc3ccccc3s2)CC1	MrgX1 antag -6.31 | MrgX1 antag conf inactive | HEK293 Ca flux inactive | HEK293 Ca counter inactive | HEK293 Ca cntr2 inactive
COc1ccccc1CCC(=O)OCC(=O)Nc1cc(C)nn1-c1ccccc1	none (no result: PHOSPHO1 inh)
Cc1sc2nc(SC3CCOC3=O)n(Cc3ccccc3)c(=O)c2c1C (stereo not drawn)	none
CN(CC(=O)c1c(N)n(C)c(=O)n(C)c1=O)c1ccccc1	MrgX1 antag -5.8 | MrgX1 antag conf 72% | HEK293 Ca flux inactive | HEK293 Ca counter inactive | HEK293 Ca cntr2 inactive
CCOC(=O)Cc1csc(SC(C)C(=O)NC2CCCCC2C)n1 (stereo not drawn)	MrgX1 antag -5.3 (no result: PHOSPHO1 inh) | MrgX1 antag conf 85% | HEK293 Ca flux inactive | HEK293 Ca counter inactive | HEK293 Ca cntr2 inactive
Cc1ccc(NC(=O)CN(C)C(=O)COC(=O)CCS(=O)(=O)c2ccc(C)cc2)cc1	none
Cc1nc2c(ccc3nc(NC(=O)c4ccc5c(c4)OCCO5)sc32)s1	MrgX1 antag -10 | MrgX1 antag conf 79% | HEK293 Ca flux inactive | HEK293 Ca counter inactive | HEK293 Ca cntr2 inactive
COC(=O)C1CSC(C(=O)OC)N1C(=O)CN1CCN(c2ccccc2)CC1 (stereo not drawn)	MrgX1 antag -8.1 | MrgX1 antag conf 77% | HEK293 Ca flux inactive | HEK293 Ca counter inactive | HEK293 Ca cntr2 inactive
O=C(c1ccc(Cn2c(=O)[nH]c3ccccc3c2=O)cc1)N1CCN(c2ccccn2)CC1	none
COc1ccc(OCC(=O)N2CCc3c([nH]c4ccccc34)C2c2ccccn2)cc1 (stereo not drawn)	MrgX1 antag -6.4 | MrgX1 antag conf inactive | HEK293 Ca flux inactive | HEK293 Ca counter inactive | HEK293 Ca cntr2 inactive
O=C(CSc1nccc(=O)[nH]1)NCc1ccco1	none
O=C(/C=C/c1ccccc1O)c1ccco1	none
CCC1(c2ccc(F)cc2)NC(=O)N(CC(=O)NC2CC2)C1=O (stereo not drawn)	none (no result: PHOSPHO1 inh)
Cc1ccccc1C(=O)Nc1cccc(C(=O)Nc2ccccc2C(=O)O)c1	none
Cc1nc2ccc3nc(NC(=O)c4ccc5c(c4)OCCO5)sc3c2s1	none
CS(=O)(=O)c1ncc(Cl)c(C(=O)Nc2ccc(OC(F)F)cc2)n1	MrgX1 antag -4.9 | MrgX1 antag conf inactive | HEK293 Ca flux inactive | HEK293 Ca counter inactive | HEK293 Ca cntr2 inactive
CC(C)CCn1c(COc2ccccc2)nn(CCC#N)c1=S	none
O=C(c1ccc(N2CCN(C(=O)c3cccc(F)c3)CC2)cc1)c1cccc(F)c1	MrgX1 antag -4.57 | MrgX1 antag conf inactive | HEK293 Ca flux inactive | HEK293 Ca counter inactive | HEK293 Ca cntr2 inactive
N#Cc1c(N)nc2c(c1-c1ccc3c(c1)OCO3)CCc1ccccc1-2	none
CCOC(=O)Cc1nnc(Nc2cccc(O)c2)c2ccccc12	MrgX1 antag -6.3 | MrgX1 antag conf inactive | HEK293 Ca flux inactive | HEK293 Ca counter inactive | HEK293 Ca cntr2 inactive
Cc1ccc(-n2c(N)c(C(=O)N3CCN(C)CC3)sc2=S)cc1	none
Cc1onc(-c2ccccc2)c1C(=O)Nc1ccccc1NC(=O)c1c(-c2ccccc2)noc1C	none
CC(=O)Nc1ccc(NC(=O)CCc2nc3sc4c(c3c(=O)[nH]2)CCCC4)cc1	MrgX1 antag -4.56 (no result: PHOSPHO1 inh) | MrgX1 antag conf inactive | HEK293 Ca flux inactive | HEK293 Ca counter inactive | HEK293 Ca cntr2 inactive
COc1ccc(N2CC(C(=O)Nc3cccc(S(=O)(=O)N4CCCC4)c3)CC2=O)c(OC)c1 (stereo not drawn)	MrgX1 antag -9 (no result: PHOSPHO1 inh) | MrgX1 antag conf inactive | HEK293 Ca flux inactive | HEK293 Ca counter inactive | HEK293 Ca cntr2 inactive
c1ccc(-c2ccccc2-c2nc(-c3ccncc3)no2)cc1	MrgX1 antag -4.7 | MrgX1 antag conf inactive | HEK293 Ca flux inactive | HEK293 Ca counter inactive | HEK293 Ca cntr2 inactive
O=C(O)c1ccccc1CSc1ncn[nH]1	MrgX1 antag -8.32 | MrgX1 antag conf inactive | HEK293 Ca flux inactive | HEK293 Ca counter inactive | HEK293 Ca cntr2 inactive
CSc1ccccc1OCc1cc(C(=O)NC2CCOC2)no1 (stereo not drawn)	none
COCCCNC(=O)CN1C(=O)COc2ccc(S(=O)(=O)N3CCCCCC3)cc21	none
O=C(Oc1ccc(Cl)c2cccnc12)N1CCCCC1	MrgX1 antag -5.46 | MrgX1 antag conf inactive | HEK293 Ca flux inactive | HEK293 Ca counter inactive | HEK293 Ca cntr2 inactive
Cc1nc(N2CCCCCC2)c2ccccc2n1	MrgX1 antag -4.7 | MrgX1 antag conf inactive | HEK293 Ca flux inactive | HEK293 Ca counter inactive | HEK293 Ca cntr2 inactive
COc1cc(NC(=O)C2COc3ccccc3O2)c(OC)cc1Cl (stereo not drawn)	none
O=C(/C=C/c1ccccc1Cl)Nc1ccncc1	none
CC1CN(C(=O)c2cccc(Oc3ccccc3)c2)CC(C)O1 (stereo not drawn)	MrgX1 antag -4.67 (no result: PHOSPHO1 inh) | MrgX1 antag conf inactive | HEK293 Ca flux inactive | HEK293 Ca counter inactive | HEK293 Ca cntr2 inactive
CC(C)Cn1c(SCC(=O)N2CCN(S(=O)(=O)c3ccccc3)CC2)nc2ccccc21	none
O=C(COC(=O)c1cccnc1)Nc1ccc2c(c1)OCO2	none
NNC(=O)c1ccc(S(=O)(=O)N2CCc3ccccc32)cc1	none
COc1ccc(NC(=O)c2ccccc2NC(=O)c2ccco2)c(OC)c1	none
CC(C)OC(=O)c1ccc(COC(=O)c2cnccn2)cc1	MrgX1 antag -5.4 | MrgX1 antag conf inactive | HEK293 Ca flux inactive | HEK293 Ca counter inactive | HEK293 Ca cntr2 inactive
